# From ChEMBL document CHEMBL4346654 (Eur J Med Chem, 2019)
# How the values were obtained:
# Type in all cases: functional
# [1] = tested on: Streptococcus pneumoniae; test: Selectivity ratio of MBC to MIC for Streptococcus pneumoniae 07P390 expressing constitutive ermB gene
# Method in brief: (§1)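 Isolates were identified by 16S rDNA sequencing. MIC was determined by CLSI-recommended two-fold broth dilution. For MBC, samples from 1–8 fold MIC were transferred to culture medium and subcultured for 24 h without antibiotic.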
# [2] = tested on: Streptococcus pyogenes; test: Antibacterial activity against Streptococcus pyogenes 12-207 expressing mef gene assessed as reduction in microbial growth by CLSI based two-fold broth dilution method
# [3] = tested on: Staphylococcus aureus; test: Antibacterial activity against MLS-resistant Staphylococcus aureus PU 32 expressing inducible ermA gene assessed as reduction in microbial growth by CLSI based two-fold broth dilution method
# [4] = tested on: Moraxella catarrhalis; test: Bactericidal activity against erythromycin-susceptible Moraxella catarrhalis 13L332 pretreated followed by subculture in absence of compound measured after 24 hrs; method in brief: as §1
# [5] = tested on: Streptococcus pyogenes; test: Selectivity ratio of MBC to MIC for MLS-resistant Streptococcus pyogenes 12-206 expressing constitutive ermA gene
# Method in brief: (§2)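 MBC/MIC ratio. MIC was measured by CLSI standard two-fold broth dilution. MBC was measured by transferring samples at 1–8 fold MIC to culture medium and subculturing for 24 h without antibiotic. Isolates were identified by 16S rDNA sequencing.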
# [6] = tested on: Streptococcus pneumoniae; test: Antibacterial activity against Streptococcus pneumoniae 07P390 expressing constitutive ermB gene assessed as reduction in microbial growth by CLSI based two-fold broth dilution method
# [7] = tested on: Staphylococcus aureus; test: Antibacterial activity against MLS-resistant Staphylococcus aureus PU 20 expressing constitutive ermC gene assessed as reduction in microbial growth by CLSI based two-fold broth dilution method
# [8] = tested on: Streptococcus pyogenes; test: Selectivity ratio of MBC to MIC for Streptococcus pyogenes 12-207 expressing mef gene; method in brief: as §1
# [9] = tested on: Streptococcus pneumoniae; test: Bactericidal activity against erythromycin-susceptible Streptococcus pneumoniae ATCC49619 pretreated followed by subculture in absence of compound measured after 24 hrs; method in brief: as §1
# [10] = tested on: Moraxella catarrhalis; test: Selectivity ratio of MBC to MIC for erythromycin-susceptible Moraxella catarrhalis 13L332; method in brief: as §1
# [11] = tested on: Moraxella catarrhalis; test: Antibacterial activity against erythromycin-susceptible Moraxella catarrhalis 13L332 assessed as reduction in microbial growth by CLSI based two-fold broth dilution method
# [12] = tested on: Haemophilus influenzae; test: Bactericidal activity against azithromycin-susceptible Haemophilus influenzae ATCC 49247 pretreated followed by subculture in absence of compound measured after 24 hrs; method in brief: as §1
# [13] = tested on: Staphylococcus aureus; test: Selectivity ratio of MBC to MIC for MLS/methicillin-resistant Staphylococcus aureus PU 32 expressing inducible ermA gene; method in brief: as §2
# [14] = tested on: Haemophilus influenzae; test: Antibacterial activity against azithromycin-susceptible Haemophilus influenzae ATCC 49247 assessed as reduction in microbial growth by CLSI based two-fold broth dilution method
# [15] = tested on: Streptococcus pyogenes; test: Bactericidal activity against MLS-resistant Streptococcus pyogenes 01-968 expressing inducible ermB gene pretreated followed by subculture in absence of compound measured after 24 hrs
# Method in brief: (§3)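 MBC assay. Following MIC determination by CLSI standard two-fold broth dilution, samples at 1–8 fold MIC were transferred to fresh culture medium. They were subcultured for 24 h without antibiotic. Isolates were identified by 16S rDNA sequencing. S. aureus ATCC 29213 was used as a control strain.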
# [16] = tested on: Streptococcus pneumoniae; test: Selectivity ratio of MBC to MIC for penicillin-susceptible Streptococcus pneumoniae PU 09 expressing mef gene; method in brief: as §1
# [17] = tested on: Staphylococcus aureus; test: Bactericidal activity against MLS/methicillin-resistant Staphylococcus aureus PU 32 expressing inducible ermA gene pretreated followed by subculture in absence of compound measured after 24 hrs; method in brief: as §3
# [18] = tested on: Streptococcus pyogenes; test: Antibacterial activity against MLS-resistant Streptococcus pyogenes 01-968 expressing inducible ermB gene assessed as reduction in microbial growth by CLSI based two-fold broth dilution method
# [19] = tested on: Streptococcus pyogenes; test: Selectivity ratio of MBC to MIC for MLS-resistant Streptococcus pyogenes 01-968 expressing inducible ermB gene; method in brief: as §2
# [20] = tested on: Streptococcus pneumoniae; test: Bactericidal activity against penicillin-susceptible Streptococcus pneumoniae PU 09 expressing mef gene pretreated followed by subculture in absence of compound measured after 24 hrs; method in brief: as §1
# [21] = tested on: Streptococcus pyogenes; test: Bactericidal activity against MLS-resistant Streptococcus pyogenes 12-206 expressing constitutive ermA gene pretreated followed by subculture in absence of compound measured after 24 hrs; method in brief: as §3
# [22] = tested on: Streptococcus pyogenes; test: Antibacterial activity against MLS-resistant Streptococcus pyogenes 12-206 expressing constitutive ermA gene assessed as reduction in microbial growth by CLSI based two-fold broth dilution method
# [23] = tested on: Streptococcus pneumoniae; test: Bactericidal activity against Streptococcus pneumoniae 07P390 expressing constitutive ermB gene pretreated followed by subculture in absence of compound measured after 24 hrs; method in brief: as §1
# [24] = tested on: Streptococcus pyogenes; test: Bactericidal activity against Streptococcus pyogenes 12-207 expressing mef gene pretreated followed by subculture in absence of compound measured after 24 hrs; method in brief: as §1
# [25] = tested on: Streptococcus pneumoniae; test: Antibacterial activity against erythromycin-susceptible Streptococcus pneumoniae ATCC49619 assessed as reduction in microbial growth by CLSI based two-fold broth dilution method
# [26] = tested on: Streptococcus pneumoniae; test: Antibacterial activity against penicillin-susceptible Streptococcus pneumoniae PU 09 expressing mef gene assessed as reduction in microbial growth by CLSI based two-fold broth dilution method
# [27] = tested on: Haemophilus influenzae; test: Selectivity ratio of MBC to MIC for azithromycin-susceptible Haemophilus influenzae ATCC 49247; method in brief: as §1
# [28] = tested on: Staphylococcus aureus; test: Bactericidal activity against MLS-resistant Staphylococcus aureus PU 20 expressing constitutive ermC gene pretreated followed by subculture in absence of compound measured after 24 hrs; method in brief: as §3
Structure (SMILES),Selectivity ratio [1],MIC [2],MIC [3],MBC [4],Selectivity ratio [5],MIC [6],MIC [7],Selectivity ratio [8],MBC [9],Selectivity ratio [10],MIC [11],MBC [12],Selectivity ratio [13],MIC [14],MBC [15],Selectivity ratio [16],MBC [17],MIC [18],Selectivity ratio [19],MBC [20],other results
CC[C@H]1OC(=O)[C@@](C)(F)C(=O)[C@H](C)[C@@H](O[C@@H]2O[C@H](C)C[C@H](N(C)C)[C@H]2O)[C@](C)(OC/C=C/c2ccc3c(c2)c(=O)c(C(=O)NC)cn3CC)C[C@@H](C)/C(=N\OC)[C@H](C)[C@H]2OC(=O)O[C@@]21C,>8,0.062 µg/mL,0.25 µg/mL,4 µg/mL,>8,0.031 µg/mL,> 256 µg/mL,4,≤ 8 ng/mL,8,0.5 µg/mL,> 256 µg/mL,>8,256 µg/mL,0.008 µg/mL,2,> 2 µg/mL,≤ 2 ng/mL,>=4,1 µg/mL,MBC [21]: > 0.016 µg/mL; MIC [22]: ≤ 0.002 µg/mL; MBC [23]: > 0.25 µg/mL; MBC [24]: 0.25 µg/mL; MIC [25]: ≤ 8 ng/mL; MIC [26]: 0.5 µg/mL
CC[C@H]1OC(=O)[C@@](C)(F)C(=O)[C@H](C)[C@@H](O[C@@H]2O[C@H](C)C[C@H](N(C)C)[C@H]2O)[C@](C)(OC)C[C@@H](C)/C(=N\OCC#Cc2ccc3c(c2)c(=O)c(C(=O)NC)cn3CC)[C@H](C)[C@H]2OC(=O)O[C@@]21C,>8,0.25 µg/mL,2 µg/mL,> 32 µg/mL,>8,0.125 µg/mL,128 µg/mL,4,≤ 8 ng/mL,>8,4 µg/mL,64 µg/mL,>8,32 µg/mL,> 0.016 µg/mL,4,> 16 µg/mL,≤ 2 ng/mL,>8,1 µg/mL,Selectivity ratio [27]: 2; MBC [28]: > 256 µg/mL; MBC [21]: > 1 µg/mL; MIC [22]: 0.125 µg/mL; MBC [23]: > 1 µg/mL; MBC [24]: 1 µg/mL; MIC [25]: ≤ 8 ng/mL; MIC [26]: 0.25 µg/mL
CC[C@H]1OC(=O)[C@@](C)(F)C(=O)[C@H](C)[C@@H](O[C@@H]2O[C@H](C)C[C@H](N(C)C)[C@H]2O)[C@](C)(OC)C[C@@H](C)/C(=N\OCC#Cc2ccc3c(c2)c(=O)c(C(N)=O)cn3C2CC2)[C@H](C)[C@H]2OC(=O)O[C@@]21C,>8,0.25 µg/mL,1 µg/mL,> 32 µg/mL,>8,0.25 µg/mL,128 µg/mL,8,≤ 8 ng/mL,>8,4 µg/mL,128 µg/mL,8,32 µg/mL,> 0.016 µg/mL,2,8 µg/mL,≤ 2 ng/mL,>8,0.5 µg/mL,Selectivity ratio [27]: 4; MBC [28]: > 256 µg/mL; MBC [21]: > 8 µg/mL; MIC [22]: 1 µg/mL; MBC [23]: > 2 µg/mL; MBC [24]: 2 µg/mL; MIC [25]: ≤ 8 ng/mL; MIC [26]: 0.25 µg/mL
CC[C@H]1OC(=O)[C@@](C)(F)C(=O)[C@H](C)[C@@H](O[C@@H]2O[C@H](C)C[C@H](N(C)C)[C@H]2O)[C@](C)(OC)C[C@@H](C)/C(=N\OC/C=C/c2ccc3c(c2)c(=O)c(C(=O)NC)cn3CC)[C@H](C)[C@H]2OC(=O)O[C@@]21C,>8,0.25 µg/mL,2 µg/mL,64 µg/mL,>8,0.25 µg/mL,128 µg/mL,4,≤ 8 ng/mL,8,8 µg/mL,256 µg/mL,>8,128 µg/mL,> 0.125 µg/mL,1,> 16 µg/mL,16 ng/mL,>8,0.5 µg/mL,Selectivity ratio [27]: 2; MBC [28]: > 256 µg/mL; MBC [21]: > 8 µg/mL; MIC [22]: 1 µg/mL; MBC [23]: > 2 µg/mL; MBC [24]: 1 µg/mL; MIC [25]: ≤ 8 ng/mL; MIC [26]: 0.5 µg/mL
